Calls of active or inactive are those of the source. The rule behind the calls is not given here.
What was measured:
A549 [1] = experiment: Downregulation of […] mRNA expression in human A549 cells at 10 uM incubated for 48 hrs by qRT-PCR analysis; assay type: functional, cell-based
Method in brief: (§1)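 Cells treated 48 h. Total RNA extracted with Trizol, reverse-transcribed, and SYBR RT-qPCR run: 95 °C 30 s, then 40 cycles of 95 °C 6 s and 60 °C 20 s. mRNA normalized to the DMSO-treated group. Mean SD of three independent experiments, t-test versus DMSO.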

[2] = biological target: T1, Protein cereblon/Histone-lysine N-methyltransferase EZH2 (Homo sapiens) (UniProt Q15910+Q96SW2); experiment: PROTAC activity at CRBN E3 ligase/EZH2 in PRC2 complex in human WSUDLCL2 cells assessed as downregulation of EED expression at 1 uM pretreated with EPZ6438 for 4 hrs followed by compound addition and measured after 48 hrs by Western blot analysis; assay type: cell-based
T1 sequence (Q15910 whole entry, looked up): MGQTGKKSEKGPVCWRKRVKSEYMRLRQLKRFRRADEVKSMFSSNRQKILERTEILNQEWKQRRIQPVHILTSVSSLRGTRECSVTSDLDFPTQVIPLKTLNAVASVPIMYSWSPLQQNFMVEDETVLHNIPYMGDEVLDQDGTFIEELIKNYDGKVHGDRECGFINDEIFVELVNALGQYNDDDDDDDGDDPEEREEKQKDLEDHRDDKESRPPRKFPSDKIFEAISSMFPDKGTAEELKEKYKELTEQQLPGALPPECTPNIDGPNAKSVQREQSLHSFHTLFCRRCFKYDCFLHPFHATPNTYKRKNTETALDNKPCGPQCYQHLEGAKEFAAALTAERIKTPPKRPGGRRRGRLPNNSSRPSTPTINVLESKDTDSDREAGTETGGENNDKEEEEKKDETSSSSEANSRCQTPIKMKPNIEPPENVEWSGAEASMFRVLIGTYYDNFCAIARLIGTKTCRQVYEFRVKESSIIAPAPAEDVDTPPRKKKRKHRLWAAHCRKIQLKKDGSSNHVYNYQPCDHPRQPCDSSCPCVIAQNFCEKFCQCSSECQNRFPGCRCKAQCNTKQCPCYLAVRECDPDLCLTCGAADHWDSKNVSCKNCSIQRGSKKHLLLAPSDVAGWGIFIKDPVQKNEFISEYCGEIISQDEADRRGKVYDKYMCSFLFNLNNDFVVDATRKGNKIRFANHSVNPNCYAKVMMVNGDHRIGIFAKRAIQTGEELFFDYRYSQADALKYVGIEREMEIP
T1 sequence (Q96SW2 whole entry, looked up): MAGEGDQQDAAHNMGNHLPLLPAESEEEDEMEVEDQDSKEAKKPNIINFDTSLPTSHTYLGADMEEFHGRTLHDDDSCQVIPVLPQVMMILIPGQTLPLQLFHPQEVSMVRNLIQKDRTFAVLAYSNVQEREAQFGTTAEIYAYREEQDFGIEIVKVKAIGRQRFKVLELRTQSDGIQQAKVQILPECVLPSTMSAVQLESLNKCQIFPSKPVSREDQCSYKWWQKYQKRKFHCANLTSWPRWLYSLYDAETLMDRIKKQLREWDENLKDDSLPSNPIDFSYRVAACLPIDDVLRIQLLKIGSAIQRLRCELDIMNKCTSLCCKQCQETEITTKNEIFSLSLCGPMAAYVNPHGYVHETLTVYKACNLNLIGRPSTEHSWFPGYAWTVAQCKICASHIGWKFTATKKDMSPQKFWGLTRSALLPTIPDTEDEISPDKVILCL
Method in brief: (§2)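 WSU-DLCL-2 cells pretreated 4 h with the named inhibitor, then compound added and incubated a further 48 h. EZH2, SUZ12, EED and RbAp48 measured by western blot (nitrocellulose transfer, skim-milk block, primary antibody overnight at 4 °C, chemiluminescent detection).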

A549 [3] = experiment: Antiproliferative activity against human A549 cells harboring SWI/SNF mutant assessed as inhibition of cell growth at 10 uM treated for 9 days by optical microscopic analysis; assay type: functional, cell-based; conditions: time 9.0 day
Method in brief: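 Cells seeded at 5 × 10³ per well, grown 24 h, then exposed to compound at 10 μM for 9 days with medium refreshed. Cells were photographed and counted on days 1, 3, 5, 7 and 9. For lines 1-2, EZH2-targeting or control shRNA was induced in the cells. Mean SD of three independent experiments; t-test against control.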

[4] = biological target: T1, Protein cereblon/Histone-lysine N-methyltransferase EZH2 (Homo sapiens); experiment: PROTAC activity at CRBN E3 ligase/EZH2 in PRC2 complex in human WSUDLCL2 cells assessed as reduction in H3K27me3 level at 1 uM incubated for 48 hrs by Western blot analysis relative to control; assay type: cell-based; design: scale not given: the % may be the effect or the level left
Method in brief: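 WSU-DLCL-2 cells treated 48 h (1 μM for the single-concentration screen), lysed; SDS-PAGE, nitrocellulose transfer, 5% milk block, primary antibody 4 °C overnight, chemiluminescence. Bands quantified by densitometry, normalized to GAPDH, expressed relative to DMSO-treated cells; mean ± SD of three independent experiments, t-test.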

WSUDLCL2 [5] = experiment: Upregulation of ADRB2 mRNA expression in human WSUDLCL2 cells at 1 uM incubated for 48 hrs by qRT-PCR analysis; assay type: functional, cell-based
Method in brief: (§3)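 WSU-DLCL-2 or Pfeiffer cells treated 48 h. Trizol RNA extraction, reverse transcription, SYBR qPCR (95 °C 30 s; 40 cycles of 95 °C 6 s, 60 °C 20 s). mRNA normalized to DMSO-treated cells; mean ± SD of three independent experiments, t-test.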

[6] = biological target: T1, Protein cereblon/Histone-lysine N-methyltransferase EZH2 (Homo sapiens); experiment: PROTAC activity at CRBN E3 ligase/EZH2 in PRC2 complex in human WSUDLCL2 cells assessed as induction of SUZ12 degradation by measuring reduction in SUZ12 protein level at 1 uM measured after 48 to 72 hrs by Western blot analysis; assay type: cell-based; conditions: time 48-72 hrs
MDA-MB-468 = experiment: Downregulation of CHEK1 mRNA expression in human MDA-MB-468 cells at 10 uM incubated for 48 hrs by qRT-PCR analysis; assay type: functional, cell-based; method in brief: as §1
A549 [7] = experiment: Downregulation of CEP76 mRNA expression in human A549 cells at 10 uM incubated for 48 hrs by qRT-PCR analysis; assay type: functional, cell-based; method in brief: as §1
[8] = biological target: T1, Protein cereblon/Histone-lysine N-methyltransferase EZH2 (Homo sapiens); experiment: PROTAC activity at CRBN E3 ligase/EZH2 in PRC2 complex in human LNCaP cells assessed as induction of EZH2 degradation by measuring reduction in EZH2 protein level at 1 uM incubated for 48 hrs by Western blot analysis; assay type: cell-based
Method in brief: (§4)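 Cancer cell lines exposed to 1 μM compound for 48 h. Lysates immunoblotted (SDS-PAGE, nitrocellulose, 5% milk block, primary antibody overnight at 4 °C) for EZH2, SUZ12, EED, RbAp48 and H3K27me3. Bands quantified by densitometry and normalized to GAPDH.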

[9] = biological target: T1, Protein cereblon/Histone-lysine N-methyltransferase EZH2 (Homo sapiens); experiment: PROTAC activity at CRBN E3 ligase/EZH2 in PRC2 complex in human LNCaP cells assessed as induction of RbAp48 degradation by measuring reduction in RbAp48 protein level at 1 uM incubated for 48 hrs by Western blot analysis; assay type: cell-based; method in brief: as §4
[10] = biological target: T1, Protein cereblon/Histone-lysine N-methyltransferase EZH2 (Homo sapiens); experiment: PROTAC activity at CRBN E3 ligase/EZH2 in PRC2 complex in human WSUDLCL2 cells assessed as downregulation of RbAp48 expression at 1 uM pretreated with GSK126 for 4 hrs followed by compound addition and measured after 48 hrs by Western blot analysis; assay type: cell-based; method in brief: as §2
[11] = biological target: T1, Protein cereblon/Histone-lysine N-methyltransferase EZH2 (Homo sapiens); experiment: PROTAC activity at CRBN E3 ligase/EZH2 in PRC2 complex in human WSUDLCL2 cells assessed as effect on SUZ12 mRNA expression at 1 uM incubated for 48 hrs by RT-qPCR analysis; assay type: cell-based
Method in brief: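 WSU-DLCL-2 cells treated 48 h with 1 μM compound. Total RNA extracted with Trizol and reverse-transcribed. SYBR qPCR run as 95 °C 30 s, then 40 cycles of 95 °C 6 s and 60 °C 20 s. PRC2 subunit mRNA normalized to the DMSO-treated group; mean SD, t-test.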

[12] = biological target: T1, Protein cereblon/Histone-lysine N-methyltransferase EZH2 (Homo sapiens); experiment: PROTAC activity at CRBN E3 ligase/EZH2 in PRC2 complex in human WSUDLCL2 cells assessed as downregulation of SUZ12 expression at 1 uM pretreated with GSK126 for 4 hrs followed by compound addition and measured after 48 hrs by Western blot analysis; assay type: cell-based; method in brief: as §2
[13] = biological target: T1, Protein cereblon/Histone-lysine N-methyltransferase EZH2 (Homo sapiens); experiment: PROTAC activity at CRBN E3 ligase/EZH2 in PRC2 complex in human WSUDLCL2 cells assessed as downregulation of RbAp48 expression at 1 uM pretreated with EPZ6438 for 4 hrs followed by compound addition and measured after 48 hrs by Western blot analysis; assay type: cell-based; method in brief: as §2
[14] = biological target: T1, Protein cereblon/Histone-lysine N-methyltransferase EZH2 (Homo sapiens); experiment: PROTAC activity at CRBN E3 ligase/EZH2 in PRC2 complex in human SU-DHL-6 cells assessed as induction of SUZ12 degradation by measuring reduction in SUZ12 protein level at 1 uM incubated for 48 hrs by Western blot analysis; assay type: cell-based
Method in brief: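 Cells cultured in DMEM or RPMI 1640 with 10% FBS and 1% penicillin-streptomycin, 37 °C, 5% CO2; exposed to 1 μM compound for 48 h. Lysates run on SDS-PAGE and transferred to nitrocellulose. Blocked 2 h in 5% skim milk, primary antibody overnight at 4 °C, then secondary antibody. Chemiluminescent detection of PRC2 subunits and H3K27me3.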

WSUDLCL2 [15] = experiment: Upregulation of CDKN2A mRNA expression in human WSUDLCL2 cells at 1 uM incubated for 48 hrs by qRT-PCR analysis; assay type: functional, cell-based; method in brief: as §3
Pfeiffer = experiment: Upregulation of ADRB2 mRNA expression in human Pfeiffer cells at 1 uM incubated for 48 hrs by qRT-PCR analysis; assay type: functional, cell-based; method in brief: as §3
WSUDLCL2 [16] = experiment: Upregulation of TNFRSF21 mRNA expression in human WSUDLCL2 cells at 1 uM incubated for 48 hrs by qRT-PCR analysis; assay type: functional, cell-based; method in brief: as §3
[17] = biological target: T1, Protein cereblon/Histone-lysine N-methyltransferase EZH2 (Homo sapiens); experiment: PROTAC activity at CRBN E3 ligase/EZH2 in PRC2 complex in human WSUDLCL2 cells assessed as downregulation of RbAp48 expression at 1 uM pretreated with EED226 for 4 hrs followed by compound addition and measured after 48 hrs by Western blot analysis; assay type: cell-based; method in brief: as §2

## CCN(c1cc(-c2ccc(CN3CCN(CCCCCCCOc4cccc5c4C(=O)N(C4CCC(=O)NC4=O)C5=O)CC3)cc2)cc(C(=O)NCc2c(C)cc(C)[nH]c2=O)c1C)C1CCOCC1 (centres undefined)
A549 [1]
  Activity: Active
[2]
  Activity: inactive
A549 [3]
  Activity: Active
[4]
  Activity: 83%
WSUDLCL2 [5]
  Activity: Active
[6]
  Activity: Active
MDA-MB-468
  Activity: Active
A549 [7]
  Activity: Active
[8]
  Activity: Active
[9]
  Activity: Active
[10]
  Activity: inactive
[11]
  Activity: inactive
[12]
  Activity: inactive
[13]
  Activity: inactive
[14]
  Activity: Active
WSUDLCL2 [15]
  Activity: inactive
Pfeiffer
  Activity: Active
WSUDLCL2 [16]
  Activity: Active
[17]
  Activity: Active
